ALR inh: human ALR oxidase inhibition via reduced H2O2 | P55789 | inhibition, % (test concentration not listed) | 290,000 tested, 3.8% active | AID 485317 | purified ALR, DTT oxidation, H2O2 HRP-luminol luminescence;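 active means mean replicate inhibition above about 79%, with every replicate also reaching it, limit read from the data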
Target sequence (P55789 whole entry, looked up): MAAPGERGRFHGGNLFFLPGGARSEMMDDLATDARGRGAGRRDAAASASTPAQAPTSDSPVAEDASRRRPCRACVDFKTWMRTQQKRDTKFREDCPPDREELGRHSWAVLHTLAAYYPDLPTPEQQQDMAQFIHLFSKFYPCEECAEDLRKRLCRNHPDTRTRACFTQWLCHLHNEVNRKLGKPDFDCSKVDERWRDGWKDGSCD
Rtt109 Vps75: C. albicans Rtt109 histone acetyltransferase inhibition | Q5AAJ8 | purified Rtt109/Vps75, ThioGlo CoA-SH fluorescence, 4 h | inhibition, % at 34.9 µM | 330,000 tested, 0.16% active | AID 540336;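 active means inhibition of at least 50% in every replicate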
Target sequence (Q5AAJ8 whole entry, looked up): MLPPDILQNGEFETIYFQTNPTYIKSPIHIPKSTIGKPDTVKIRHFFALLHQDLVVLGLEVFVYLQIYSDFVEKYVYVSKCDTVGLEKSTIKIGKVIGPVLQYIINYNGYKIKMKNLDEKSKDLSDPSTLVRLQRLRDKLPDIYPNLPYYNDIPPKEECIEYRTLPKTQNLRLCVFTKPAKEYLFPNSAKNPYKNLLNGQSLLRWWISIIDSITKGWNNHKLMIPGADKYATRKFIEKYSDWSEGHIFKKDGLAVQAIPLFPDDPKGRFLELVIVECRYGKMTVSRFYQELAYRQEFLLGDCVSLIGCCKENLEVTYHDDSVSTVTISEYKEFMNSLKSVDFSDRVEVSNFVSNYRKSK
CAL PDZ FP-1: inhibitors of human CAL PDZ peptide binding. Q9HD26. purified CAL PDZ, TMR-peptide fluorescence polarization, 1 h. inhibition, % at 24.9 µM. 300,000 tested, 0.92% active. AID 602252;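 active means mean inhibition of at least 30% with at least half of replicates also reaching 30%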;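 further: 0% = DMSO neutral control and 100% = excess unlabeled competitor peptide PRC23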
DYRK1A inh: inhibitors of rat Dyrk1A kinase | ADP-Glo luminescence, NFATc1 peptide | Q63470 | 310,000 tested, 0.43% active | inhibition, % at 12.5 µM; in the data active means inhibition above about 50%;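 further: plate controls were vehicle with enzyme for no effect and no enzyme for full effect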
CAL PDZ FP-2: human CAL PDZ-peptide interaction inhibition | 330,000 tested, 0.02% active | inhibition, % at 20 µM | Q9HD26 | purified CAL PDZ, TMR-peptide fluorescence polarization, 1 h;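 active means highest replicate inhibition of at least 40%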;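 further: plate controls were DMSO neutral control wells for no effect and unlabeled competitor peptide control wells for full effect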
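Control set: unlabelled peptide and DMSO controls / Material: purified CerCALP PDZ construct / Timing: 1 h incubation at room temperature before polarization reading / Doses: 20 µM, one dose / Detection: fluorescence polarization (mP)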
Starred values were filed as active, the others as inactive; nt = no result shown. Only some compounds are listed: those with a hit (about 4.3% of all), similar ones and a draw of the others.

SMILES	ALR inh	Rtt109 Vps75	CAL PDZ FP-1	DYRK1A inh	CAL PDZ FP-2
C=CCN(CC=C)C(=O)COC(=O)c1ccc(Sc2ncn[nH]2)c([N+](=O)[O-])c1	nt	2	-5	nt	0
COCC(=O)NCCSc1c(C)[nH]c2ccccc12	86*	1	-2	10	0
C/C(=N/NC(=O)Cc1c(C)[nH][nH]c1=O)c1ccc(O)cc1	98*	7	-1	-4	-1
Cc1ccc(S(C)(=O)=O)cc1C(=O)N1CC(C(N)=O)Oc2ccccc21 (centres undefined)	-2	0	-4	-7	-1
CCOC1=CC(=O)N(Cc2ccccc2)C1	2	-5	69*	-7	0
CC(=O)Nc1ccc(NC(=O)c2ccc(C3SCC(=O)N3CCc3ccccc3)cc2)cc1 (centres undefined)	0	4	-7	7	-2
CCOC(=O)C(=O)NNc1cccc(C)c1C	98*	3	-2	3	0
CC(=O)Oc1ccc(C(=O)NCc2ccco2)cc1	2	2	3	2	-1
CCn1cc(-c2ccccc2)c(C(=O)O)c1-c1ccc(OC)cc1	85*	-7	-1	10	-1
CCN(CC)CCn1c2c(c(SCC(=O)Nc3nc(C)cs3)nc1=O)CCCC2	98*	-1	nt	-19	-1
CCCC(=O)Nc1ccc2nc(SCC(=O)Nc3nccs3)sc2c1	99*	-1	-3	11	-2
CC1CCC2C(C1)Nc1c(C(=O)O)cccc1C2(C)C (centres undefined)	98*	-11	-1	-5	-2
Cc1ccc(C)c(N2CCN(S(=O)(=O)c3ccc(-c4ccc(=O)[nH]n4)o3)CC2)c1	2	-5	44*	0	-1
CC(=O)Nc1ccc(S(=O)(=O)Nc2nc3ccccc3nc2Nc2ccc(C(=O)O)c(O)c2)cc1	98*	-5	-1	8	1
COc1ccc(S(=O)(=O)N/N=C(/C)c2ccncc2)c(OC)c1	81*	2	-2	-4	-1
CCCc1cc(=O)oc2cc(C)cc(OCC(=O)Nc3ccc(S(N)(=O)=O)cc3)c12	nt	29	-2	4	-2
CN(C)CC(=O)c1c(N)n(Cc2ccccc2)c(=O)n(C)c1=O	-6	2	82*	9	-2
O=C(CC(=O)N/N=C/c1ccccc1)NCc1ccccc1	-1	0	147*	-1	-1
COCC1CCCCN1Cc1cn[nH]c1-c1ccc2cc(OC)ccc2c1 (centres undefined)	-2	3	-3	23	-1
COc1ccc(NC(=S)N2CCN(c3ccccc3)CC2)c(OC)c1	48	3	1	nt	0
Cc1nc(Nc2ccc(O)cc2)c2c3c(sc2n1)CCCC3	98*	-8	-1	50	0
CCN(CC)CCN(Cc1cc2cc3c(cc2[nH]c1=O)OCO3)C(=S)NCCOC	nt	0	-3	0	0
Cc1ccccc1CC1(CO)CCCN(C(=O)c2ccc3ncccc3c2)C1 (centres undefined)	3	3	-2	1	0
O=C1CCc2cc(NS(=O)(=O)c3ccccc3)cc3c2N1CC3	2	16	-3	18	-3
COc1cccc2c3c(c(=O)[nH]c12)CCC(C)(C)O3	98*	11	0	10	-1
SMILES	ALR inh	Rtt109 Vps75	CAL PDZ FP-1	DYRK1A inh	CAL PDZ FP-2
O=C(N/N=C/c1ccc(O)c(O)c1)c1cccc(S(=O)(=O)N2CCCC2)c1	99*	23	-5	14	-4
Oc1ccc(/C=N/n2cc(-c3ccccc3)[nH]c2=S)cc1	99*	13	nt	3	1
CCN(CC)S(=O)(=O)c1ccc(NC(=O)c2c(-c3ccccc3)noc2C)cc1	93*	17	nt	5	0
Cn1c(N)c(C(=O)CSc2nn(-c3ccccc3)c(=S)s2)c(=O)n(C)c1=O	nt	8	-6	-3	-3
CCOC(=O)c1c(O)c(Cl)c(C)[nH]c1=O	6	4	-2	-6	0
O=C(NCCc1ccccc1)c1ccc(NC(=O)C2CCCCC2)cc1	nt	-4	-6	nt	0
Cc1[nH]c2ccccc2c1C(=O)C(C)OC(=O)c1ccc(NC(=O)CC#N)cc1 (centres undefined)	100*	4	-5	8	-3
Cc1ccc(NCCc2ccc(C)nc2)cc1	49	-2	-2	2	-1
N#Cc1ccc(COC(=O)CSc2nnc(N)s2)cc1	97*	-4	-3	-6	-3
O=C(c1ccc(OC2CCN(CCO)CC2)cc1)N1CCCC1	-19	0	nt	nt	0
O=C(CN1CCN(c2ccc(O)cc2)CC1)Nc1cc([N+](=O)[O-])ccc1Cl	99*	-2	-3	-3	-1
COc1ccccc1N/N=C(\C#N)C(=N)N1CCOCC1	82*	18	-3	-5	-1
Cc1ccc(C=Nc2ccc(N(C)C)cc2)o1	98*	-24	-2	-1	2
Cc1ccc(C)c(NC(NC(=O)c2ccccn2)C(Cl)(Cl)Cl)c1 (centres undefined)	3	20	nt	-4	-1
C=CCc1c(C)nc2c(C)cccc2c1SC(=N)N	100*	28	-3	30	1
CC(Sc1nnc(C2CC2)n1C1CC1)C(=O)c1ccc(Br)cc1 (centres undefined)	nt	-2	0	3	-1
O=C(NC1CCCC1)c1ccc(CSc2nc3ccncc3n2Cc2ccc(F)cc2)cc1	99*	-6	nt	2	-2
COc1cccc(/C=C/C(=O)Nc2ccc3c(c2)OCCO3)c1OC	-2	17	-8	4	-3
O=C(CCc1nnc(CCCc2ccccc2)o1)NCCN1CCOC1=O	-7	nt	3	6	-2
C=CCNC(=O)/C(=C\c1ccc(Br)cc1)NC(=O)c1ccccc1OC	nt	31	2	-60	-3
NC(=S)NNC(=O)Nc1cccc(Cl)c1	23	0	1	-2	-2
Cc1cccc(OCC(=O)NCCCNC(=O)c2ccncc2)c1	3	-19	nt	-2	-1
COCCNC(=O)c1cn(CCOC)c(=O)c2c1c1ccccc1n2C	-8	0	49*	-4	-2
Nc1ccc(N(CCO)CCO)cc1	97*	-1	-3	7	nt
CCc1ccc(NC(=O)N2CCCCCC2)cc1	-5	-1	-5	-2	0
SMILES	ALR inh	Rtt109 Vps75	CAL PDZ FP-1	DYRK1A inh	CAL PDZ FP-2
CCCN1C=CC(=CC=C(C#N)C#N)C=C1	99*	-2	nt	-1	1
Cc1ccc(Cn2ncc(Cl)c(Cl)c2=O)cc1	15	0	-1	-7	-2
CN(C)c1cccc(NC(=O)CCc2ccccc2)c1	98*	15	-3	0	-1
O=C1C2C3C=CC(C3)C2C(=O)N1CNc1ccc(O)cc1 (centres undefined)	99*	nt	nt	nt	nt
CCc1ccc(-c2cc(C(=O)NN3CCOCC3)c3ccccc3n2)cc1	-7	-6	-6	3	nt
CCOc1ccc(OCCn2c(=S)[nH]c3c(N)ncnc32)cc1	91*	-4	-5	-4	11

Bioassay records deposited in PubChem by Broad Institute.
